Experiments:
[1] = Cytotoxicity against human HepG2(2.2.15) cells after 8 days by MTT assay; assay type: cell-based
In short: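 HepG2.2.15 cells in triplicate, exposed 8 days to various doses; media-only controls. MTT (5 g/L) added 4 h before end, cells lysed with 10% SDS/50% DMF pH 7.2, OD read at 570 nm 6 h later.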

[2] = test system: Hepatitis B virus; test: Antiviral activity against Hepatitis B virus infected in human HepG2(2.2.15) cells assessed as inhibition of viral cytoplasmic DNA synthesis after 8 days by RT-PCR analysis; assay type: functional, organism-based; conditions: HepG2 2.2.15, 192 h
[3] = Selectivity index, ratio of CC50 for human HepG2(2.2.15) cells to IC50 for Hepatitis B virus; assay type: functional
In short: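 SI calculated as CC50 (MTT, HepG2.2.15, 8 days) divided by IC50 for inhibition of cytoplasmic HBV-DNA synthesis (fluorescent PCR) in the same cells.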

IC50 [2]: 0.16 µM
SMILES: Nc1ccn([C@@H]2CS[C@H](CO)O2)c(=O)n1 [LAMIVUDINE]
CC50 at 192 h [1]: 5 µM
Selectivity Index [3]: 31.3

From ChEMBL document CHEMBL1177679, “Design and synthesis of novel benzimidazole derivatives as inhibitors of hepatitis B virus” (Bioorg Med Chem, 2010)
